Test results as given in ChEMBL document CHEMBL4251647, “Synthesis, anticancer activity and mechanism of action of new thiazole derivatives” (Eur J Med Chem, 2018).

Tests used:
K562 [1] = experiment: Cell cycle arrest in human K562 cells assessed as accumulation at G1-phase at 34 uM after 48 hrs by flow cytometry (reference value: 45.54 +/- 1.34%); type: functional
How it was run: (§1)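 K562 cells seeded at 3 x 10^5 cells/mL in RPMI-1640 and exposed 48 h at 37 °C, 5% CO2. Cells were stained with propidium iodide (Guava cell cycle kit) and 5,000 events acquired by flow cytometry. Vehicle control was 0.1% DMSO. Two independent experiments, each in triplicate.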

NCI-H292 [2] = experiment: Cytotoxicity against human NCI-H292 cells assessed as inhibition of cell viability after 72 hrs by MTT assay; type: functional, cell-based; conditions: NCI-H292, 72 h
How it was run: (§2)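 MTT assay. Leukaemic lines were seeded at 3 x 10^5 cells/mL and adherent lines at 1 x 10^5 cells/mL, then preincubated 24 h. Compounds were added at 0.098–25.0 µg/mL for 72 h, with MTT for the last 3 h. Formazan was dissolved in DMSO and read at 560 nm. IC50 came from regression; triplicate, two independent experiments.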

HT-29 [3] = experiment: Cytotoxicity against human HT-29 cells assessed as inhibition of cell viability after 72 hrs by MTT assay; type: functional, cell-based; conditions: HT-29, 72 h; how it was run: as §2
[4] = Selectivity index, ratio of IC50 for human PBMC to IC50 for human K562 cells; type: toxicity; conditions: human PBMC and human K562 cells, read-out: Ratio IC50
How it was run: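 Ratio of IC50 in PBMC (Alamar blue, 72 h) to IC50 in K562 cells (MTT, 72 h), calculated as SI = IC50(PBMC)/IC50(K562).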

K562 [5] = experiment: Induction of mitochondrial membrane potential depolarization in human K562 cells at 17 uM after 48 hrs by Rho-123 staining based flow cytometry (reference value: 12.24 +/- 0.61%); type: functional
K562 [6] = experiment: Cytotoxicity against human K562 cells assessed as inhibition of cell viability after 72 hrs by MTT assay; type: functional, cell-based; conditions: K562, 72 h; how it was run: as §2
HL-60 [7] = experiment: Cytotoxicity against human HL60 cells assessed as inhibition of cell viability after 72 hrs by MTT assay; type: functional, cell-based; conditions: HL-60, 72 h; how it was run: as §2
HT-29 [8] = experiment: Cytotoxicity against human HT-29 cells assessed as inhibition of cell viability at 25 ug/ml after 72 hrs by MTT assay relative to control; type: functional; conditions: HT-29, 72 h
How it was run: (§3)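 Single-concentration MTT screen at 25 µg/mL for 72 h. Seeding was 3 x 10^5 cells/mL (HL-60, K562) or 1 x 10^5 cells/mL (adherent), with 24 h preincubation. MTT was added for the final 3 h, formazan dissolved in DMSO and absorbance read at 560 nm. Results are given as percent inhibition ± SD.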

K562 [9] = experiment: Cytotoxicity against human K562 cells assessed as inhibition of cell viability after 24 hrs by MTT assay; type: functional, cell-based; conditions: K562, 24 h
How it was run: (§4)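 K562 cells (3 x 10^5 cells/mL, RPMI-1640 with 10% FBS) were treated with serial dilutions for 24 or 48 h. Viability was read by MTT (absorbance at 560 nm after DMSO solubilisation), and IC50 was obtained by regression.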

K562 [10] = experiment: Cell cycle arrest in human K562 cells assessed as accumulation at G2/M-phase at 17 uM after 48 hrs by flow cytometry (reference value: 35.97 +/- 1.94%); type: functional; how it was run: as §1
HEp-2 [11] = experiment: Cytotoxicity against human Hep2 cells assessed as inhibition of cell viability at 25 ug/ml after 72 hrs by MTT assay relative to control; type: functional; conditions: HEp-2, 72 h; how it was run: as §3
K562 [12] = experiment: Induction of DNA damage in human K562 cells at 34 uM after 48 hrs by propidium iodide staining based flow cytometry (reference value: 3.62 +/- 0.37%); type: functional
K562 [13] = experiment: Cytotoxicity against human K562 cells assessed as inhibition of cell viability at 25 ug/ml after 72 hrs by MTT assay relative to control; type: functional; conditions: K562, 72 h; how it was run: as §3
K562 [14] = experiment: Cell cycle arrest in human K562 cells assessed as accumulation at G1-phase at 17 uM after 48 hrs by flow cytometry (reference value: 45.54 +/- 1.34%); type: functional; how it was run: as §1
K562 [15] = experiment: Induction of mitochondrial membrane potential depolarization in human K562 cells at 34 uM after 48 hrs by Rho-123 staining based flow cytometry (reference value: 12.24 +/- 0.61%); type: functional
K562 [16] = experiment: Cell cycle arrest in human K562 cells assessed as accumulation at S-phase at 34 uM after 48 hrs by flow cytometry (reference value: 17.39 +/- 0.84%); type: functional; how it was run: as §1
PBMC = experiment: Cytotoxicity against human PBMC cells assessed as inhibition of cell viability after 72 hrs by alamar blue assay; type: cell-based
How it was run: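 PBMC from healthy donors were grown in RPMI-1640 with 20% FBS and 2% phytohaemagglutinin, then plated at 10^6 cells/mL. After 24 h, compounds (0.048–25 µg/mL, in DMSO) were added for 72 h. Resazurin was added for the final 24 h and absorbance read at 570 and 595 nm as percent of control.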

K562 [17] = experiment: Cell cycle arrest in human K562 cells assessed as accumulation at G2/M-phase at 34 uM after 48 hrs by flow cytometry (reference value: 35.97 +/- 1.94%); type: functional; how it was run: as §1
Erythrocyte = experiment: Hemolytic activity in human erythrocytes after 1 hr by spectrophotometric method; type: ADME, cell-based
How it was run: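 Human erythrocytes as a 2% suspension in 0.85% NaCl with 10 mM CaCl2 were exposed to 0.78–250 µg/mL for 1 h at room temperature. After centrifugation, released haemoglobin in the supernatant was read at 540 nm. Triton X-100 (1%) served as positive control; EC50 is the concentration giving 50% haemolysis.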

HL-60 [18] = experiment: Cytotoxicity against human HL60 cells assessed as inhibition of cell viability at 25 ug/ml after 72 hrs by MTT assay relative to control; type: functional; conditions: HL-60, 72 h; how it was run: as §3
K562 [19] = experiment: Induction of DNA damage in human K562 cells at 17 uM after 48 hrs by propidium iodide staining based flow cytometry (reference value: 3.62 +/- 0.37%); type: functional
K562 [20] = experiment: Cytotoxicity against human K562 cells assessed as inhibition of cell viability after 48 hrs by MTT assay; type: functional, cell-based; conditions: K562, 48 h; how it was run: as §4
NCI-H292 [21] = experiment: Cytotoxicity against human NCI-H292 cells assessed as inhibition of cell viability at 25 ug/ml after 72 hrs by MTT assay relative to control; type: functional; conditions: NCI-H292, 72 h; how it was run: as §3
HEp-2 [22] = experiment: Cytotoxicity against human Hep2 cells assessed as inhibition of cell viability after 72 hrs by MTT assay; type: functional, cell-based; conditions: HEp-2, 72 h; how it was run: as §2
K562 [23] = experiment: Cytotoxicity against human K562 cells assessed as inhibition of cell viability by MTT assay; type: functional, cell-based; conditions: TDE = time-dependent effect
K562 [24] = experiment: Cell cycle arrest in human K562 cells assessed as accumulation at S-phase at 17 uM after 48 hrs by flow cytometry (reference value: 17.39 +/- 0.84%); type: functional; how it was run: as §1

**Q.** What does the source list for `FC(F)(F)c1ccc(/C=N/Nc2nc(-c3ccc(Cl)cc3Cl)cs2)cc1`?
**A.** Activity (K562 [1]): 82.74%; IC50 (NCI-H292 [2]): 10.4 µM; IC50 (HT-29 [3]): 11.2 µM; selectivity ratio [4]: 7.85; Activity (K562 [5]): 25.05%; IC50 (K562 [6]): 5.48 µM; IC50 (HL-60 [7]): 17.8 µM; inhibition at 25 µg/mL (HT-29 [8]): 79.5%; IC50 (K562 [9]): > 60.1 µM; Activity (K562 [10]): 7.51%; inhibition at 25 µg/mL (HEp-2 [11]): 96.7%; Activity (K562 [12]): 22.43%; inhibition at 25 µg/mL (K562 [13]): 88.9%; Activity (K562 [14]): 85.25%; Activity (K562 [15]): 37.12%; Activity (K562 [16]): 6.72%; IC50 (PBMC): 43 µM; Activity (K562 [17]): 11.47%; EC50 (Erythrocyte): > 250 µg/mL; inhibition at 25 µg/mL (HL-60 [18]): 91.1%; Activity (K562 [19]): 19.74%; IC50 (K562 [20]): 17.8 µM; inhibition at 25 µg/mL (NCI-H292 [21]): 96.5%; IC50 (HEp-2 [22]): 7.65 µM; Activity (K562 [23]): Tde; Activity (K562 [24]): 7.23%
